From ChEMBL document CHEMBL1817556, “Substituted lactam and cyclic azahemiacetals modulate Pseudomonas aeruginosa quorum sensing” (Bioorg Med Chem, 2011)
Values belong to the compound of their own block, whether it stands above or below them. Active and inactive are the calls of the source. No cut-off for these calls is given here.

What was measured:
[1] = molecular target: 3-(3-hydroxydecanoyloxy)decanoate synthase (Pseudomonas aeruginosa (strain ATCC 15692 / PAO1 / 1C / PRS 101 / LMG12228)) (UniProt Q51559); assay: Modulation of Pseudomonas aeruginosa lacZ-fused rhlA expressed in Escherichia coli DH5alpha co-expressing Ptac-rhlR assessed as C4-AHL-induced effect at 0.40 mM after 4 hrs by beta-galactosidase assay relative to control
Summary of the method: (§1)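 rhl reporter: E. coli DH5α carrying pECP61.5 (Ptac-rhlR, PrhlA-lacZ) was grown overnight in LB with ampicillin (100 μg/ml) only, then diluted to OD600 0.150. It was induced with 1 mM IPTG, and 2 μM C4-HSL plus compound or DMSO were added at OD600 1.0. Cultures were shaken 4 h at 37 °C. β-Galactosidase activity was read in Miller units as % of the solvent sample. Triplicates per biological replicate, at least two repeats; paired two-tailed t-test.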

[2] = molecular target: T1, Acyl-homoserine-lactone synthase (Pseudomonas aeruginosa (strain ATCC 15692 / PAO1 / 1C / PRS 101 / LMG12228)) (UniProt P33883); assay: Modulation of Pseudomonas aeruginosa lacZ-fused lasI expressed in Escherichia coli DH5alpha co-expressing pBAD-lasR assessed as 3-oxo-C12-AHL-induced effect at 0.61 mM after 3 hrs by beta-galactosidase assay relative to control
T1 sequence (whole entry): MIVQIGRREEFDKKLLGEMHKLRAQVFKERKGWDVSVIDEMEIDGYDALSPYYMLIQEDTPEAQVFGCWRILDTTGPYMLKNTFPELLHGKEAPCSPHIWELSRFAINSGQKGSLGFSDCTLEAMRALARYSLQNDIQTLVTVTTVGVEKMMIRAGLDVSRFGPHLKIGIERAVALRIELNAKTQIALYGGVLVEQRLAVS
Summary of the method: (§2)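 E. coli DH5α carrying pSC11 (PlasI-lacZ translational fusion) and pJN105L (PBAD-lasR) was grown overnight in LB with ampicillin (100 μg/ml) and gentamicin (15 μg/ml), then diluted to OD600 0.150. Arabinose (0.2% w/v), 3-oxo-C12-AHL (2 μM) and test compound or DMSO were added. Cultures were shaken 3 h at 37 °C. β-Galactosidase activity was read in Miller units and expressed as % of the solvent sample. Triplicates per biological replicate, repeated at least twice; paired two-tailed t-test.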

[3] = molecular target: T1, Acyl-homoserine-lactone synthase (Pseudomonas aeruginosa (strain ATCC 15692 / PAO1 / 1C / PRS 101 / LMG12228)); assay: Modulation of Pseudomonas aeruginosa lacZ-fused lasI expressed in Escherichia coli DH5alpha co-expressing pBAD-lasR assessed as 3-oxo-C12-AHL-induced effect at 0.40 mM after 3 hrs by beta-galactosidase assay relative to control; summary of the method: as §2
[4] = molecular target: T1, Acyl-homoserine-lactone synthase (Pseudomonas aeruginosa (strain ATCC 15692 / PAO1 / 1C / PRS 101 / LMG12228)); assay: Modulation of Pseudomonas aeruginosa lacZ-fused lasI expressed in Escherichia coli DH5alpha co-expressing pBAD-lasR assessed as 3-oxo-C12-AHL-induced effect at 0.20 mM after 3 hrs by beta-galactosidase assay relative to control; summary of the method: as §2
[5] = molecular target: 3-(3-hydroxydecanoyloxy)decanoate synthase (Pseudomonas aeruginosa (strain ATCC 15692 / PAO1 / 1C / PRS 101 / LMG12228)) (UniProt Q51559); assay: Modulation of Pseudomonas aeruginosa lacZ-fused rhlA expressed in Escherichia coli DH5alpha co-expressing Ptac-rhlR assessed as C4-AHL-induced effect at 0.81 mM after 4 hrs by beta-galactosidase assay relative to control
Summary of the method: (§3)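 E. coli DH5α carrying pECP61.5 (Ptac-rhlR, PrhlA-lacZ), grown overnight in LB with ampicillin 100 μg/ml and diluted to OD600 0.150. At OD600 1.0, 1 mM IPTG, 2 μM C4-HSL and compound or DMSO were added. Cultures were shaken 4 h at 37 °C, then β-galactosidase was read in Miller units. Activity is % of solvent sample, from triplicates per biological replicate, with at least two repeats.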

[6] = molecular target: 3-(3-hydroxydecanoyloxy)decanoate synthase (Pseudomonas aeruginosa (strain ATCC 15692 / PAO1 / 1C / PRS 101 / LMG12228)) (UniProt Q51559); assay: Modulation of Pseudomonas aeruginosa lacZ-fused rhlA expressed in Escherichia coli DH5alpha co-expressing Ptac-rhlR assessed as C4-AHL-induced effect at 0.61 mM after 4 hrs by beta-galactosidase assay relative to control; summary of the method: as §3
[7] = molecular target: 3-(3-hydroxydecanoyloxy)decanoate synthase (Pseudomonas aeruginosa (strain ATCC 15692 / PAO1 / 1C / PRS 101 / LMG12228)) (UniProt Q51559); assay: Modulation of Pseudomonas aeruginosa lacZ-fused rhlA expressed in Escherichia coli DH5alpha co-expressing Ptac-rhlR assessed as C4-AHL-induced effect at 0.20 mM after 4 hrs by beta-galactosidase assay relative to control; summary of the method: as §1
[8] = molecular target: T1, Acyl-homoserine-lactone synthase (Pseudomonas aeruginosa (strain ATCC 15692 / PAO1 / 1C / PRS 101 / LMG12228)); assay: Modulation of Pseudomonas aeruginosa lacZ-fused lasI expressed in Escherichia coli DH5alpha co-expressing pBAD-lasR assessed as 3-oxo-C12-AHL-induced effect at 0.81 mM after 3 hrs by beta-galactosidase assay relative to control; summary of the method: as §2
[9] = molecular target: 3-(3-hydroxydecanoyloxy)decanoate synthase (Pseudomonas aeruginosa (strain ATCC 15692 / PAO1 / 1C / PRS 101 / LMG12228)) (UniProt Q51559); assay: Modulation of Pseudomonas aeruginosa lacZ-fused rhlA expressed in Escherichia coli DH5alpha co-expressing Ptac-rhlR assessed as C4-AHL-induced effect at 0.67 mM after 4 hrs by beta-galactosidase assay relative to control; summary of the method: as §3
[10] = molecular target: T1, Acyl-homoserine-lactone synthase (Pseudomonas aeruginosa (strain ATCC 15692 / PAO1 / 1C / PRS 101 / LMG12228)); assay: Modulation of Pseudomonas aeruginosa lacZ-fused lasI expressed in Escherichia coli DH5alpha co-expressing pBAD-lasR assessed as 3-oxo-C12-AHL-induced effect at 0.33 mM after 3 hrs by beta-galactosidase assay relative to control; summary of the method: as §2
[11] = molecular target: 3-(3-hydroxydecanoyloxy)decanoate synthase (Pseudomonas aeruginosa (strain ATCC 15692 / PAO1 / 1C / PRS 101 / LMG12228)) (UniProt Q51559); assay: Modulation of Pseudomonas aeruginosa lacZ-fused rhlA expressed in Escherichia coli DH5alpha co-expressing Ptac-rhlR assessed as C4-AHL-induced effect at 0.33 mM after 4 hrs by beta-galactosidase assay relative to control; summary of the method: as §1
[12] = molecular target: 3-(3-hydroxydecanoyloxy)decanoate synthase (Pseudomonas aeruginosa (strain ATCC 15692 / PAO1 / 1C / PRS 101 / LMG12228)) (UniProt Q51559); assay: Modulation of Pseudomonas aeruginosa lacZ-fused rhlA expressed in Escherichia coli DH5alpha co-expressing Ptac-rhlR assessed as C4-AHL-induced effect at 0.17 mM after 4 hrs by beta-galactosidase assay relative to control; summary of the method: as §1
[13] = molecular target: T1, Acyl-homoserine-lactone synthase (Pseudomonas aeruginosa (strain ATCC 15692 / PAO1 / 1C / PRS 101 / LMG12228)); assay: Modulation of Pseudomonas aeruginosa lacZ-fused lasI expressed in Escherichia coli DH5alpha co-expressing pBAD-lasR assessed as 3-oxo-C12-AHL-induced effect at 0.67 mM after 3 hrs by beta-galactosidase assay relative to control; summary of the method: as §2
[14] = molecular target: T1, Acyl-homoserine-lactone synthase (Pseudomonas aeruginosa (strain ATCC 15692 / PAO1 / 1C / PRS 101 / LMG12228)); assay: Modulation of Pseudomonas aeruginosa lacZ-fused lasI expressed in Escherichia coli DH5alpha co-expressing pBAD-lasR assessed as 3-oxo-C12-AHL-induced effect at 0.50 mM after 3 hrs by beta-galactosidase assay relative to control; summary of the method: as §2
[15] = molecular target: T1, Acyl-homoserine-lactone synthase (Pseudomonas aeruginosa (strain ATCC 15692 / PAO1 / 1C / PRS 101 / LMG12228)); assay: Modulation of Pseudomonas aeruginosa lacZ-fused lasI expressed in Escherichia coli DH5alpha co-expressing pBAD-lasR assessed as 3-oxo-C12-AHL-induced effect at 0.17 mM after 3 hrs by beta-galactosidase assay relative to control; summary of the method: as §2
[16] = molecular target: 3-(3-hydroxydecanoyloxy)decanoate synthase (Pseudomonas aeruginosa (strain ATCC 15692 / PAO1 / 1C / PRS 101 / LMG12228)) (UniProt Q51559); assay: Modulation of Pseudomonas aeruginosa lacZ-fused rhlA expressed in Escherichia coli DH5alpha co-expressing Ptac-rhlR assessed as C4-AHL-induced effect at 0.50 mM after 4 hrs by beta-galactosidase assay relative to control; summary of the method: as §1
[17] = molecular target: 3-(3-hydroxydecanoyloxy)decanoate synthase (Pseudomonas aeruginosa (strain ATCC 15692 / PAO1 / 1C / PRS 101 / LMG12228)) (UniProt Q51559); assay: Modulation of Pseudomonas aeruginosa lacZ-fused rhlA expressed in Escherichia coli DH5alpha co-expressing Ptac-rhlR assessed as C4-AHL-induced effect at 1.14 mM after 4 hrs by beta-galactosidase assay relative to control; summary of the method: as §3
[18] = molecular target: T1, Acyl-homoserine-lactone synthase (Pseudomonas aeruginosa (strain ATCC 15692 / PAO1 / 1C / PRS 101 / LMG12228)); assay: Modulation of Pseudomonas aeruginosa lacZ-fused lasI expressed in Escherichia coli DH5alpha co-expressing pBAD-lasR at 0.29 to 0.86 mM after 3 hrs by beta-galactosidase assay relative to control; summary of the method: as §2
[19] = molecular target: T1, Acyl-homoserine-lactone synthase (Pseudomonas aeruginosa (strain ATCC 15692 / PAO1 / 1C / PRS 101 / LMG12228)); assay: Modulation of Pseudomonas aeruginosa lacZ-fused lasI expressed in Escherichia coli DH5alpha co-expressing pBAD-lasR assessed as 3-oxo-C12-AHL-induced effect at 0.57 mM after 3 hrs by beta-galactosidase assay relative to control; summary of the method: as §2
[20] = molecular target: 3-(3-hydroxydecanoyloxy)decanoate synthase (Pseudomonas aeruginosa (strain ATCC 15692 / PAO1 / 1C / PRS 101 / LMG12228)) (UniProt Q51559); assay: Modulation of Pseudomonas aeruginosa lacZ-fused rhlA expressed in Escherichia coli DH5alpha co-expressing Ptac-rhlR assessed as C4-AHL-induced effect at 0.57 mM after 4 hrs by beta-galactosidase assay relative to control; summary of the method: as §1
[21] = molecular target: T1, Acyl-homoserine-lactone synthase (Pseudomonas aeruginosa (strain ATCC 15692 / PAO1 / 1C / PRS 101 / LMG12228)); assay: Modulation of Pseudomonas aeruginosa lacZ-fused lasI expressed in Escherichia coli DH5alpha co-expressing pBAD-lasR assessed as 3-oxo-C12-AHL-induced effect at 0.86 mM after 3 hrs by beta-galactosidase assay relative to control; summary of the method: as §2
[22] = molecular target: T1, Acyl-homoserine-lactone synthase (Pseudomonas aeruginosa (strain ATCC 15692 / PAO1 / 1C / PRS 101 / LMG12228)); assay: Modulation of Pseudomonas aeruginosa lacZ-fused lasI expressed in Escherichia coli DH5alpha co-expressing pBAD-lasR assessed as 3-oxo-C12-AHL-induced effect at 0.29 mM after 3 hrs by beta-galactosidase assay relative to control; summary of the method: as §2
[23] = molecular target: T1, Acyl-homoserine-lactone synthase (Pseudomonas aeruginosa (strain ATCC 15692 / PAO1 / 1C / PRS 101 / LMG12228)); assay: Modulation of Pseudomonas aeruginosa lacZ-fused lasI expressed in Escherichia coli DH5alpha co-expressing pBAD-lasR assessed as 3-oxo-C12-AHL-induced effect at 1.14 mM after 3 hrs by beta-galactosidase assay relative to control; summary of the method: as §2
[24] = molecular target: 3-(3-hydroxydecanoyloxy)decanoate synthase (Pseudomonas aeruginosa (strain ATCC 15692 / PAO1 / 1C / PRS 101 / LMG12228)) (UniProt Q51559); assay: Modulation of Pseudomonas aeruginosa lacZ-fused rhlA expressed in Escherichia coli DH5alpha co-expressing Ptac-rhlR assessed as C4-AHL-induced effect at 0.86 mM after 4 hrs by beta-galactosidase assay relative to control; summary of the method: as §3
[25] = molecular target: 3-(3-hydroxydecanoyloxy)decanoate synthase (Pseudomonas aeruginosa (strain ATCC 15692 / PAO1 / 1C / PRS 101 / LMG12228)) (UniProt Q51559); assay: Modulation of Pseudomonas aeruginosa lacZ-fused rhlA expressed in Escherichia coli DH5alpha co-expressing Ptac-rhlR assessed as C4-AHL-induced effect at 0.29 mM after 4 hrs by beta-galactosidase assay relative to control; summary of the method: as §1

- Activity [1]: 129%
- Activity [2]: 79%
- Activity [3]: 78%
- Activity [4]: 96%
- Activity [5]: 161%
- Activity [6]: 148%
- Activity [7]: 132%
- Activity [8]: 68%
Structure (SMILES): CCCCCCSC[C@H]1NC(=O)[C@H](O)[C@@H]1O

- Activity [9]: 106%
- Activity [10]: 32%
- Activity [11]: 106%
- Activity [12]: 103%
- Activity [13]: 11%
- Activity [14]: 18%
- Activity [15]: 52%
- Activity [16]: 109%
Structure (SMILES): CCCCCCCCCCCCSC[C@@H]1CCC(=O)N1

- Activity [17]: 9%
- Activity [18]: inactive
- Activity [19]: 115%
- Activity [20]: 138%
- Activity [21]: 31%
- Activity [22]: 228%
- Activity [23]: 11%
- Activity [24]: 41%
- Activity [25]: 121%
Structure (SMILES): CCCSC[C@@H]1CCC(O)N1 (mixture of isomers)
